Measurements collected from several papers.
Protocols differ between the studies behind these lines. In brackets after ≈: the same amount, converted by molar mass.

C[C@@H]1CC[C@@H]([C@](C)(O)CNCc2ccc(F)cc2)[C@H](OCc2ccccc2)C1 gave an inhibition of 60.1% (HeLa; cell growth or viability, MTT; 30 µM, 72 h).
C=CC(=O)NC1CCN(c2ncc3ncnc(Nc4ccc(Oc5ccc6c(c5)ncn6C)c(C)c4)c3n2)CC1 gave an EC50 of 10.2 nM (SNU-216; cell growth or viability).
O=C(NC(=S)Nc1ccccc1O)c1ccco1 has an IC50 of 6080 nM (Leishmania major; parasite growth, resazurin; promastigote).
The MIC of O=C(N[C@H](CO)[C@H](O)c1ccc([N+](=O)[O-])cc1)C(Cl)Cl is reported as 1.25 to 2.5 µM (≈ 0.404 to 0.808 µg/mL) (Vibrio alginolyticus; microbial growth; 24 h).
With Cc1nc(NC(=S)NCc2ccco2)nc(-c2ccccc2)c1C(=O)N1CCC(C(=O)O)CC1 the IC50 was 180 nM (Leishmania major; parasite growth, resazurin; promastigote).
With CN[C@@H]1[C@@H](O[C@H]2O[C@H](CO)[C@@H](N)[C@H](O)[C@H]2O)OC2C[C@@H](N)[C@@H](O[C@H]3[C@H](O)[C@@H](O)[C@H](N)C[C@@H]3N)OC2[C@@H]1O (stereo partly shown) the MIC was greater than 40 µM (Vibrio alginolyticus; microbial growth; 24 h).
For O=C(NC(=S)Nc1nccs1)c1ccco1, the IC50 was 12900 nM (Leishmania major; parasite growth, resazurin; promastigote).
C[C@@H]1CC[C@@H]([C@@](O)(CNCc2ccccc2)COCc2ccccc2)[C@H](OCc2ccccc2)C1 gave an inhibition of 98.2% (HeLa; cell growth or viability, MTT; 30 µM, 72 h).
O=C(NC(=S)Nc1cccc(O)c1)c1cccs1 gave an IC50 of 290 nM (Leishmania major; parasite growth, resazurin; promastigote).
COc1ccc(COC[C@@](O)(CNCc2ccccc2)[C@@H]2CC[C@@H](C)C[C@H]2OCc2ccc(OC)cc2)cc1 has an inhibition of 93.8% (HeLa; cell growth or viability, MTT; 10 µM, 72 h).
The MIC of CN[C@H](CC(C)C)C(=O)N[C@H]1C(=O)N[C@@H](CC(N)=O)C(=O)N[C@H]2C(=O)N[C@H]3C(=O)N[C@H](C(=O)N[C@H](C(=O)O)c4cc(O)cc(O)c4-c4cc3ccc4O)[C@H](O)c3ccc(c(Cl)c3)Oc3cc2cc(c3O[C@@H]2O[C@H](CO)[C@@H](O)[C@H](O)[C@H]2O[C@H]2C[C@](C)(N)[C@H](O)[C@H](C)O2)Oc2ccc(cc2Cl)[C@H]1O is reported as 2 µM (≈ 2.9 µg/mL) (Enterococcus faecalis; microbial growth; ATCC29212).
With C=C(COCc1ccc(F)cc1)[C@@H]1CC[C@@H](C)C[C@H]1OCc1ccc(F)cc1 the inhibition was 61.5% (HeLa; cell growth or viability, MTT; 30 µM, 72 h).
With Cc1cc(NC(=O)C=Cc2ccccc2)cc(-c2ccnc(N3CCC(CO)CC3)c2)c1 the inhibition was 81.8% (HeLa; cell growth or viability, MTT; 5 µM).
